# ChEMBL document CHEMBL4371031, “In Vitro Antiviral Activity of New Oxazoline Derivatives as Potent Poliovirus Inhibitors” (J Med Chem, 2019)
# Active and inactive are the calls of the source. The calls are words filed in the database; no cut-off is given here.
# Legend:
# Type in all cases: functional, organism-based
# [1] = test system: Poliovirus 1; experiment: Antiviral activity against Human poliovirus 1 Brunhilde infected in human HeLa cells assessed as reduction in virus-induced cytopathic effect after 72 hrs by crystal violet staining-based assay; conditions: Enterovirus C
# Outline: (§1)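 HeLa cells grown in MEM-10% FBS, seeded at 2x10^5 cells/mL in MEM-2% FBS and preincubated 24 h at 37°C, 5% CO2. Compound and virus were cross-titrated […] compound in 0.5 log10 steps (7-point curves), with duplicate wells and three replicate tests per virus. After 72 h at 37°C, cells were crystal violet stained and read at 590 nm. EC50 came from a four-parameter fit; if all virus dilutions gave >80% monolayer destruction, the value was […].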
# [2] = test system: Poliovirus 2; experiment: Antiviral activity against Human poliovirus 2 10232 infected in human HeLa cells assessed as reduction in virus-induced cytopathic effect after 72 hrs by crystal violet staining-based assay; conditions: Enterovirus C, 10232, HeLa; outline: as §1
# [3] = test system: Poliovirus 2; experiment: Antiviral activity against Human poliovirus 2 10231 infected in human HeLa cells assessed as reduction in virus-induced cytopathic effect after 72 hrs by crystal violet staining-based assay; conditions: Enterovirus C, 10231, HeLa; outline: as §1
# [4] = test system: Poliovirus 1; experiment: Antiviral activity against Human poliovirus 1 10690 infected in human HeLa cells assessed as reduction in virus-induced cytopathic effect after 72 hrs by crystal violet staining-based assay; conditions: Enterovirus C, 10690, HeLa; outline: as §1
# [5] = test system: Poliovirus 1; experiment: Antiviral activity against Human poliovirus 1 10238 infected in human HeLa cells assessed as reduction in virus-induced cytopathic effect after 72 hrs by crystal violet staining-based assay; conditions: Enterovirus C, 10238, HeLa; outline: as §1
# [6] = test system: Poliovirus 2; experiment: Antiviral activity against Human poliovirus 2 10230 infected in human HeLa cells assessed as reduction in virus-induced cytopathic effect after 72 hrs by crystal violet staining-based assay; conditions: Enterovirus C, 10230, HeLa; outline: as §1
# [7] = test system: Poliovirus 2; experiment: Antiviral activity against Poliovirus Sabin 2 infected in human HeLa cells assessed as reduction in virus-induced cytopathic effect at 1 uM treated 0 to 8 hrs post infection and measured after 12 hrs by luminescence based assay
# Outline: (§2)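 HeLa monolayers were infected with Sabin 2 at 100 CCID50 for 1 h at 37°C, then washed 3x. Drug was added at 0, 1, 2, 4, 6 or 8 h post-infection and left in place. At 12 h, virus was freeze-thawed 3x and titrated in 0.5 log10 dilutions (16 replicates) on HeLa cells for 5 days. CPE was read by ATP luminescence, titre calculated as CCID50 (Kärber); mean of three independent experiments.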
# [8] = test system: Poliovirus 1; experiment: Antiviral activity against Human poliovirus 1 10241 infected in human HeLa cells assessed as reduction in virus-induced cytopathic effect after 72 hrs by crystal violet staining-based assay; conditions: Enterovirus C, 10241, HeLa; outline: as §1
# [9] = test system: Poliovirus 1; experiment: Antiviral activity against Human poliovirus 1 10692 infected in human HeLa cells assessed as reduction in virus-induced cytopathic effect after 72 hrs by crystal violet staining-based assay; conditions: Enterovirus C, 10692, HeLa; outline: as §1
# [10] = test system: Poliovirus 1; experiment: Antiviral activity against Human poliovirus 1 10691 infected in human HeLa cells assessed as reduction in virus-induced cytopathic effect after 72 hrs by crystal violet staining-based assay; conditions: Enterovirus C, 10691, HeLa; outline: as §1
# [11] = test system: Poliovirus 2; experiment: Antiviral activity against Human poliovirus 2 10221 infected in human HeLa cells assessed as reduction in virus-induced cytopathic effect after 72 hrs by crystal violet staining-based assay; conditions: Enterovirus C, 10221, HeLa; outline: as §1
# [12] = test system: Poliovirus 2; experiment: Antiviral activity against Human poliovirus 2 10228 infected in human HeLa cells assessed as reduction in virus-induced cytopathic effect after 72 hrs by crystal violet staining-based assay; conditions: Enterovirus C, 10228, HeLa; outline: as §1
# [13] = test system: Poliovirus 1; experiment: Antiviral activity against Human poliovirus 1 10237 infected in human HeLa cells assessed as reduction in virus-induced cytopathic effect after 72 hrs by crystal violet staining-based assay; conditions: Enterovirus C, 10237, HeLa; outline: as §1
# [14] = test system: Poliovirus 2; experiment: Antiviral activity against Human poliovirus 2 Lansing infected in human HeLa cells assessed as reduction in virus-induced cytopathic effect after 72 hrs by crystal violet staining-based assay; conditions: Enterovirus C; outline: as §1
# [15] = test system: Poliovirus 2; experiment: Antiviral activity against Human poliovirus 2 10220 infected in human HeLa cells assessed as reduction in virus-induced cytopathic effect after 72 hrs by crystal violet staining-based assay; conditions: Enterovirus C, 10220, HeLa; outline: as §1
# [16] = test system: Poliovirus 3; experiment: Antiviral activity against Poliovirus Sabin 3 infected in human HeLa cells assessed as reduction in virus-induced cytopathic effect after 72 hrs by crystal violet staining-based assay; conditions: Enterovirus C
# Outline: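 HeLa cells grown in MEM-10% FBS, seeded at 2x10^5 cells/mL in MEM-2% FBS and held 24 h at 37°C, 5% CO2. Compound and virus were cross-titrated together on the cells starting at 10 µM compound, in 0.5 log10 steps, duplicate wells, three replicate tests per virus. Incubated 72 h at 37°C, stained with crystal violet, A590 read. EC50 from four-parameter fit.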
# [17] = test system: Poliovirus 2; experiment: Antiviral activity against Human poliovirus 2 P712 infected in human HeLa cells assessed as reduction in virus-induced cytopathic effect after 72 hrs by crystal violet staining-based assay; conditions: Enterovirus C; outline: as §1
# [18] = test system: Poliovirus 1; experiment: Antiviral activity against Human poliovirus 1 10695 infected in human HeLa cells assessed as reduction in virus-induced cytopathic effect after 72 hrs by crystal violet staining-based assay; conditions: Enterovirus C, 10695, HeLa; outline: as §1
# [19] = test system: Poliovirus 2; experiment: Antiviral activity against Human poliovirus 2 10233 infected in human HeLa cells assessed as reduction in virus-induced cytopathic effect after 72 hrs by crystal violet staining-based assay; conditions: Enterovirus C, 10233, HeLa; outline: as §1
# [20] = test system: Poliovirus 3; experiment: Antiviral activity against Human poliovirus 3 Sabin 3 infected in human HeLa cells assessed as reduction in virus-induced cytopathic effect after 72 hrs by crystal violet staining-based assay; conditions: Enterovirus C, Sabin 3, HeLa; outline: as §1
# [21] = test system: Poliovirus 1; experiment: Antiviral activity against Human poliovirus 1 10689 infected in human HeLa cells assessed as reduction in virus-induced cytopathic effect after 72 hrs by crystal violet staining-based assay; conditions: Enterovirus C, 10689, HeLa; outline: as §1
# [22] = test system: Poliovirus 2; experiment: Antiviral activity against Poliovirus Sabin 2 infected in human HeLa cells assessed as reduction in virus-induced cytopathic effect at 1 uM treated 1 hr post infection and measured after 12 hrs by luminescence based assay; outline: as §2
# [23] = test system: Poliovirus 2; experiment: Antiviral activity against Poliovirus Sabin 2 infected in human HeLa cells assessed as reduction in virus-induced cytopathic effect at 1 uM treated 6 hrs post infection and measured after 12 hrs by luminescence based assay; outline: as §2
Compound,EC50 [1] [µM],EC50 [2] [µM],EC50 [3] [µM],EC50 [4] [µM],EC50 [5] [µM],EC50 [6] [µM],EC50 [8] [µM],EC50 [9] [µM],EC50 [10] [µM],EC50 [11] [µM],EC50 [12] [µM],EC50 [13] [µM],EC50 [14] [µM],EC50 [15] [µM],EC50 [16] [µM],EC50 [17] [µM],EC50 [18] [µM],EC50 [19] [µM],EC50 [20] [µM],EC50 [21] [µM],further results
Cc1ccc(C(=O)CCC/C=C/c2ccc(C3=NCCO3)cc2)s1,0.07,0.023,0.03,1.26,0.19,0.03,0.37,0.78,0.98,0.02,0.5,0.28,0.06,0.02,0.053,0.24,0.58,0.19,0.05,0.034,Activity [7]: Active
Cc1ccc(C(=O)CCCCSc2ccc(C3=NCCO3)cc2)s1,0.47,6.33,5.33,2,7.47,5.33,8.07,> 10,0.56,2.37,9.1,6.47,2.27,1,0.33,2.93,7.43,8.47,0.33,2.03,Activity [22]: inactive; Activity [23]: Active
Cc1ccc(C(=O)CCCCOc2ccc(C3=NCCO3)cc2)s1,0.99,0.54,0.05,48.7,2.1,0.1,3.17,> 100,67.5,0.02,10.1,5.75,0.59,0.04,0.367,> 100,8.41,0.45,0.32,0.06,Activity [22]: inactive; Activity [23]: inactive
